Test results: ChEMBL document CHEMBL1150687, “Three new cytotoxic sesterterpenes from a marine sponge Spongia sp” (J Nat Prod, 2003)
≈ marks a conversion by molar mass, not a printed value. Calls of active or inactive are those of the source. No cut-off for these calls is given here.

Experiments:
L1210 = assay: Cytotoxicity against mouse L1210 cells; assay type: functional, cell-based
HeLa = assay: Cytotoxicity against human HeLa cells; assay type: functional, cell-based
A549 = assay: Cytotoxicity against human A549 cells; assay type: functional, cell-based
CCRF S-180 [1] = assay: Antitumor activity against mouse S180 cells xenografted ICR/kwl mouse assessed as increase in mouse life span at 5 mg/kg, ip relative to control; assay type: functional
Method in brief: (§1)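 Female ICR/kwl mice (7 weeks, 19-21 g), six per group, inoculated ip with 0.1 mL sarcoma-180 suspension (1×10^7 cells/mL in saline). Compound dissolved in a little dimethylacetamide, suspended in 10% Tween 80-saline (1 mg/mL), given ip on days 1, 5 and 9 after inoculation. Survival followed; ILS (%) = (A/B − 1)×100 from weighed median survival days, treated versus untreated controls.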

KB = assay: Cytotoxicity against human KB cells; assay type: functional, cell-based
CCRF S-180 [2] = assay: Antitumor activity against mouse S180 cells xenografted ICR/kwl mouse assessed as increase in mouse life span at 10 mg/kg, ip relative to control; assay type: functional; method in brief: as §1

SMILES | IC50 (L1210) | IC50 (HeLa) | IC50 (A549) | Activity (CCRF S-180 [1]) | IC50 (KB) | Activity (CCRF S-180 [2]) | Activity (CCRF S-180 [1]; route intraperitoneal) | Activity (CCRF S-180 [2]; route intraperitoneal)
CC1(C)CCC[C@]2(C)[C@H]3C[C@@H](O)[C@]4(C)[C@@H]5C(=CC[C@H]4[C@]3(C)CC[C@@H]12)C(=O)O[C@H]5O | 2.3 µg/mL (≈ 5.71 µM) | 15 µg/mL (≈ 37.3 µM) | 14.8 µg/mL (≈ 36.8 µM) | inactive | 14.3 µg/mL (≈ 35.5 µM) |  |  | 
CO[C@@]12[C@H](COC(N)=O)C3=C(C(=O)C(C)=C(N)C3=O)N1C[C@@H]1N[C@@H]12 [MITOMYCIN] | 0.02 µg/mL (≈ 0.0598 µM) | 0.015 µg/mL (≈ 0.0449 µM) | 0.02 µg/mL (≈ 0.0598 µM) |  | 0.015 µg/mL (≈ 0.0449 µM) |  |  | 
CO[C@@H]1C[C@H]2[C@]3(C)CC[C@H]4C(C)(C)CCC[C@]4(C)[C@H]3C[C@@H](OC(C)=O)[C@]2(C)C2=C1C(=O)O[C@H]2O | 2.2 µg/mL (≈ 4.64 µM) | 5.3 µg/mL (≈ 11.2 µM) | 5.3 µg/mL (≈ 11.2 µM) |  | 15.6 µg/mL (≈ 32.9 µM) |  |  | 
O=c1[nH]cc(F)c(=O)[nH]1 [FLUOROURACIL] |  |  |  |  |  | Active | 32.9% | 
CC(=O)O[C@@H]1C[C@@H]2[C@@]3(C)CCCC(C)(C)[C@@H]3CC[C@@]2(C)[C@@H]2CC=C3C(=O)O[C@@H](O)[C@@H]3[C@@]12C | 13.2 µg/mL (≈ 29.7 µM) | 26 µg/mL (≈ 58.5 µM) | 23.7 µg/mL (≈ 53.3 µM) |  | 18.5 µg/mL (≈ 41.6 µM) |  |  | 
CC1(C)CCC[C@]2(C)[C@H]3C[C@@H](O)[C@]4(C)c5cocc5CC[C@H]4[C@]3(C)CC[C@@H]12 | > 50 µg/mL | 19.5 µg/mL (≈ 52.6 µM) | > 50 µg/mL |  | > 50 µg/mL |  |  | 
CC1(C)CCC[C@]2(C)[C@H]3C[C@@H](O)[C@]4(C)[C@H]5COC(=O)C5=CC[C@H]4[C@]3(C)CC[C@@H]12 | 1.6 µg/mL (≈ 4.14 µM) | 16.5 µg/mL (≈ 42.7 µM) | 16.5 µg/mL (≈ 42.7 µM) |  | 17.1 µg/mL (≈ 44.2 µM) |  | 50.3% | 
CC(=O)O[C@@H]1C[C@@H]2[C@@]3(C)CCCC(C)(C)[C@@H]3CC[C@@]2(C)[C@@H]2CC=C3CO[C@@H](O)[C@@H]3[C@@]12C | 2.1 µg/mL (≈ 4.88 µM) | 22.5 µg/mL (≈ 52.2 µM) | 29.4 µg/mL (≈ 68.3 µM) |  | 16.2 µg/mL (≈ 37.6 µM) |  |  | 28%
